The text below walks through data of ChEMBL document CHEMBL4354813, “Design, Synthesis, and Pharmacological Evaluation of Potent Positive Allosteric Modulators of the Glucagon-like Peptide-1 Receptor (GLP-1R)” (J Med Chem, 2020).

Data set [1] addresses Cytochrome P450 3A4 (Homo sapiens, UniProt P08684). Kind of data set: Inhibition of CYP3A4 (unknown origin) using midazolam substrate. The data set is classed as ADME.
Data set [2] can be described thus: Solubility in pH 7.4 buffer. The data set is classed as physicochemical.
A short description of data set [3]: Drug recovery in iv dosed rat bile assessed as metabolically unchanged compound level in rat fistula study. The note with it: read-out: Drug recovery. The data set is classed as ADME, organism-based.
The nature of data set [4]: AUClast in Wistar rat at 10 mg/kg, po administered as single dose measured up to 24 hrs ESI-LC/MS-MS analysis. The data set is classed as ADME, organism-based. On the set-up: dose 10 mg/kg, time < 24 hr, route oral. To be noted: in vivo. A digest of the protocol: (§1)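 Single dose of compound: 3 mg/kg i.v. in solution (75% water : 25% of 75% Glycoferol/25% Cremophor) or 10 mg/kg p.o. as wet-milled suspension (0.6% methylcellulose, 0.5% Tween 80 in water); male Wistar rats n=3 per route, female C57Bl6 mice n=24 per route. Plasma sampled 0.25–24 h (p.o.), 0.083–24 h (i.v.); heparinized plasma, acetonitrile precipitation, ESI-LC/MS-MS (LOQ 1 ng/mL rat, 5 ng/mL mouse); noncompartmental analysis, linear trapezoidal.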

Data set [5] in a line: Cmax in Wistar rat at 10 mg/kg, po administered as single dose treated 2 hrs after dosing with 40 mg/kg, po OATP/MRP2 inhibitor rifampicin and measured up to 24 hrs ESI-LC/MS-MS analysis. It counts as ADME, organism-based. The note with it: in vivo. On the set-up: dose 10 mg/kg, route oral. A digest of the protocol: (§2)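 Male Wistar rats (n=3 per route) pretreated orally with rifampicin 40 mg/kg (0.6% methylcellulose, 0.5% Tween 80 in water) 2 h before compound, given 3 mg/kg i.v. in Glycoferol/Cremophor-water solution or 10 mg/kg p.o. wet-milled suspension. Plasma sampled up to 24 h; ESI-LC/MS-MS after acetonitrile precipitation (LOQ 1 ng/mL); noncompartmental analysis.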

The nature of data set [6]: Clearance in Wistar rat at 3 mg/kg, iv administered as single dose treated 2 hrs after dosing with 40 mg/kg, po OATP/MRP2 inhibitor rifampicin and measured up to 24 hrs ESI-LC/MS-MS analysis. The note with it: in vivo. The data set is classed as ADME, organism-based. A digest of the protocol:
as §2

A short description of data set [7]: Clearance in mouse hepatocytes assessed per million cells by LC-MS/MS analysis. It counts as ADME, cell-based, Hepatocyte. A digest of the protocol:
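Intrinsic clearance in primary human hepatocytes ([…] as printed) or mouse hepatocytes, compound 0.5–5 µM; quinidine or ketoconazole added to define CYP2D6/CYP3A4 contribution; LC-MS/MS analysis.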

Data set [8] is filed under the species Rattus norvegicus. Put plainly: Improvement in 10 nM GLP1(9-36)NH2-mediated glucose-stimulated insulin secretion in dispersed rat pancreatic islets at 10 uM incubated for 2 hrs under […] conditions by ELISA. It counts as functional.
Data set [9] in a line: Clearance in C57Bl6 mouse at 3 mg/kg, iv administered as single dose measured up to 24 hrs ESI-LC/MS-MS analysis. It counts as ADME, organism-based. The note with it: in vivo. A digest of the protocol: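 Female C57Bl6 mice (n=24) given single 3 mg/kg i.v. in solution (75% water : 25% of 75% Glycoferol/25% Cremophor); plasma sampled at 0.083, 0.25, 0.5, 1, 2, 4, 6, 8, 24 h; heparinized plasma after acetonitrile protein precipitation analysed by ESI-LC/MS-MS (LOQ 5 ng/mL); noncompartmental parameters with linear trapezoidal calculation.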

A short description of data set [10]: Oral bioavailability in Wistar rat at 10 mg/kg administered as single dose measured up to 24 hrs ESI-LC/MS-MS analysis. The data set is classed as ADME, organism-based. The note with it: in vivo. A digest of the protocol: as §1
Data set [11] in a line: Chemical stability in pH 1.1 buffer. The data set is classed as physicochemical.
The species entered for data set [12] is Rattus norvegicus. Put plainly: Improvement in 10 nM GLP1(9-36)NH2-mediated glucose-stimulated insulin secretion in dispersed rat pancreatic islets at 10 uM incubated for 2 hrs by ELISA. The data set is classed as functional. A digest of the protocol: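 Dispersed islets from male Sprague Dawley rats (collagenase digestion, Histopaque purification, Accutase dispersal, cultured up to 4 days). Pre-incubated 1 h in Krebs-Ringer with 5.6 mM glucose, then 2 h at 37 °C with 15 mM glucose, ±10 nM GLP1(9-36)NH2, ±compound 10 µM, DMSO vehicle; insulin by HTRF ELISA as % of total, n-fold vs control; N≥9.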
Background: ELISA stands for enzyme-linked immunosorbent assay.

The test system of data set [13] is Mus musculus. Put plainly: Suppression of blood glucose concentration in 4.5 mg/kg, ip GLP1(9-36)NH2-treated GLP-1R (-/-) C57Bl/6J mouse model at 30 mg/kg, po dosed 1 hrs before test and treated with 60 mg/kg, po OATP/MRP2 inhibitor rifampicin 2.5 hrs prior to oral glucose-tolerance test. It counts as functional, organism-based. A digest of the protocol:
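GLP-1R-/- male mice aged 10 weeks, n=6, fasted overnight. Rifampicin 60 mg/kg p.o. 2.5 h before the oGTT, compound p.o. 1 h before, with or without GLP1(9-36)NH2 i.p. 15 min before. Glucose 2 g/kg orally. Tail-vein blood glucose by glucometer at 0, 15, 30, 60 and 90 min.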

A short description of data set [14]: Oral bioavailability in C57Bl6 mouse at 10 mg/kg administered as single dose measured up to 24 hrs ESI-LC/MS-MS analysis. The data set is classed as ADME, organism-based. To be noted: in vivo. A digest of the protocol:
as §1

Data set [15] can be described thus: Stability in mouse plasma by LC-MS/MS analysis. It counts as ADME, cell-free.
For data set [16], the species on record is Rattus norvegicus. Kind of data set: Improvement in GLP1(9-36)NH2-mediated glucose-stimulated insulin secretion in dispersed rat pancreatic islets at <10 uM incubated for 2 hrs by ELISA. It counts as functional. A digest of the protocol: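 Dispersed rat islets pre-incubated 1 h in Krebs-Ringer (5.6 mM glucose), then 2 h at 37 °C at 15 mM glucose with GLP1(9-36)NH2 1, 10 or 100 nM ± compound 1 µM, DMSO vehicle. Supernatant insulin measured by HTRF-based ELISA, expressed as % of total insulin and n-fold vs respective control; N≥9 per condition.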

Each structure is given as a SMILES string. Active and inactive are the calls of the source. No cut-off for these calls is given here.

Cytochrome P450 3A4, sequence (P08684 whole entry): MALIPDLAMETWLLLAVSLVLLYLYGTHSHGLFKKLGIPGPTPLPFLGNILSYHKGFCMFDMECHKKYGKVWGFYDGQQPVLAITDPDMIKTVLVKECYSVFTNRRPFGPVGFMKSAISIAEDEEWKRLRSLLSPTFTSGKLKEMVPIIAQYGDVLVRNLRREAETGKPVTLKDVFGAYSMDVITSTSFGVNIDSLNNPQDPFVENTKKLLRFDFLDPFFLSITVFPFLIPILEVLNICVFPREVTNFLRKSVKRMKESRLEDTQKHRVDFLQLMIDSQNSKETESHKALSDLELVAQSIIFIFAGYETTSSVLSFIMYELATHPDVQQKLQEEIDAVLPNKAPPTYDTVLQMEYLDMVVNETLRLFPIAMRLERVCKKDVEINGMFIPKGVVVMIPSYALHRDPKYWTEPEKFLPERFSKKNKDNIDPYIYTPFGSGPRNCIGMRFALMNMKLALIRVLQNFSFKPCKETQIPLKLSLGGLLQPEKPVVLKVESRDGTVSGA

One may read the IC50 as the concentration that gives 50% inhibition. The solubility is the dissolved amount per volume that the medium holds. Low values mean a poorly soluble substance, high ones a readily soluble substance. As a reminder, the Cmax is the peak of the concentration-time curve. By bioavailability is commonly meant dose-corrected exposure relative to a reference, in per cent. Read a low bioavailability as little systemic uptake. `CC(C)(C)OC(=O)n1c2c(c3ccccc31)C[C@H]1C(=O)N3C[C@@H](CC(=O)O)C[C@H]3[C@@H]2N1C(=O)CC1CCC(F)(F)CC1` registered an IC50 in [1] of more than 50 µM. Besides, the solubility in data set [2] is more than 853 µM. In addition, the dose excreted in data set [3] was 74%. The compound also registered an AUClast in [4] of 110 ng·h/mL. In data set [5], this compound showed a Cmax of 1130 ng/mL. The clearance was 19.2 mL/min/kg in [6] and 109 mL/min/kg in data set [9]. In addition, in [7], the CLH was 0.145 mL/h/10^6 cells. Further, the outcome in [8] and in data set [13] was inactive. Also, the bioavailability amounted to 9% in [10] and 7.2% in data set [14]. Further, the Stability in [11] and in data set [15] was 98% throughout. The outcome in data set [12] was Active.
Take `CC(O)CCN1C[C@H]2c3c(c4ccccc4n3C(=O)OC(C)(C)C)C[C@@H](C1=O)N2C(=O)CC1CCC(F)(F)CC1` (stereo partly specified): in data set [16], the outcome was Active.
